Assays:
[1] = system: HCT-116; test: Cytotoxicity against human HCT116 cells assessed as reduction in cell viability after 48 hrs by SRB assay; format: functional, cell-based; conditions: HCT-116, 48 h
How it was run: (§1)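 SRB assay. Compounds active at 10 µM in the primary screen were retested at 1, 2.5 and 5 µM, and IC50 was calculated from these concentrations. The normal breast epithelial line fR2 was tested alongside the cancer lines.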

[2] = system: MCF7; test: Growth inhibition of human MCF7 cells at 10 uM after 48 hrs by SRB assay relative to control; format: functional; conditions: MCF7, 48 h, read-out: GI
How it was run: (§2)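 Primary SRB screen of every compound at a single concentration of 10 µM. Growth inhibition is expressed relative to control.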

[3] = Selectivity index, ratio of IC50 for human FR2 cells to IC50 for human A549 cells; format: functional
How it was run: (§3)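 Selectivity index is the IC50 in normal breast epithelial fR2 cells divided by the IC50 in each cancer line. All IC50 values come from the SRB assay.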

[4] = system: MIA PaCa-2; test: Cytotoxicity against human MIAPaCa2 cells assessed as reduction in cell viability after 48 hrs by SRB assay; format: functional, cell-based; conditions: MIA PaCa-2, 48 h; how it was run: as §1
[5] = system: MCF7; test: Cytotoxicity against human MCF7 cells assessed as reduction in cell viability after 48 hrs by SRB assay; format: functional, cell-based; conditions: MCF7, 48 h; how it was run: as §1
[6] = system: HCT-116; test: Growth inhibition of human HCT116 cells at 10 uM after 48 hrs by SRB assay relative to control; format: functional; conditions: HCT-116, 48 h, read-out: GI; how it was run: as §2
[7] = system: MIA PaCa-2; test: Growth inhibition of human MIAPaCa2 at 10 uM after 48 hrs by SRB assay relative to control; format: functional; conditions: MIA PaCa-2, 48 h, read-out: GI; how it was run: as §2
[8] = system: A549; test: Growth inhibition of human A549 cells at 10 uM after 48 hrs by SRB assay relative to control; format: functional; conditions: A549, 48 h, read-out: GI; how it was run: as §2
[9] = system: PC-3; test: Growth inhibition of human PC3 cells at 10 uM after 48 hrs by SRB assay relative to control; format: functional; conditions: PC-3, 48 h, read-out: GI; how it was run: as §2
[10] = Selectivity index, ratio of IC50 for human FR2 cells to IC50 for human MIAPaCa2 cells; format: functional; how it was run: as §3
[11] = system: A549; test: Cytotoxicity against human A549 cells assessed as reduction in cell viability after 48 hrs by SRB assay; format: functional, cell-based; conditions: A549, 48 h; how it was run: as §1
[12] = Cytotoxicity against human FR2 cells assessed as reduction in cell viability after 48 hrs by SRB assay; format: cell-based; conditions: FR2, 48 h; how it was run: as §1
[13] = Selectivity index, ratio of IC50 for human FR2 cells to IC50 for human MCF7 cells; format: functional; how it was run: as §3
[14] = Selectivity index, ratio of IC50 for human FR2 cells to IC50 for human PC3 cells; format: functional; how it was run: as §3
[15] = Selectivity index, ratio of IC50 for human FR2 cells to IC50 for human HCT116 cells; format: functional; how it was run: as §3
[16] = system: PC-3; test: Cytotoxicity against human PC3 cells assessed as reduction in cell viability after 48 hrs by SRB assay; format: functional, cell-based; conditions: PC-3, 48 h; how it was run: as §1

## C=C(C)[C@@H]1CC[C@]2(C(=O)O)CC[C@]3(C)[C@H](CC[C@@H]4[C@@]5(C)C/C(=C\c6ccsc6)C(=O)C(C)(C)[C@@H]5CC[C@]43C)[C@@H]12
[1]
  IC50: 5.1 µM
[2]
  inhibition of growth at 10 µM: 92%
[3]
  Ratio IC50: 5.317
[4]
  IC50: 5.3 µM
[5]
  IC50: 2.9 µM
[6]
  inhibition of growth at 10 µM: 91%
[7]
  inhibition of growth at 10 µM: 76%
[8]
  inhibition of growth at 10 µM: 95%
[9]
  inhibition of growth at 10 µM: 82%
[10]
  Ratio IC50: 3.913
[11]
  IC50: 3.9 µM
[12]
  IC50: 20.7 µM
[13]
  Ratio IC50: 7.151
[14]
  Ratio IC50: 3.095
[15]
  Ratio IC50: 4.066
[16]
  IC50: 6.7 µM

## C=C(C)[C@@H]1CC[C@]2(C(=O)O)CC[C@]3(C)[C@H](CC[C@@H]4[C@@]5(C)C/C(=C\c6ccccc6Br)C(=O)C(C)(C)[C@@H]5CC[C@]43C)[C@@H]12
[1]
  IC50: 4.3 µM
[2]
  inhibition of growth at 10 µM: 80%
[3]
  Ratio IC50: 3.111
[4]
  IC50: 4.04 µM
[5]
  IC50: 7.7 µM
[6]
  inhibition of growth at 10 µM: 86%
[7]
  inhibition of growth at 10 µM: 81%
[8]
  inhibition of growth at 10 µM: 90%
[9]
  inhibition of growth at 10 µM: 77%
[10]
  Ratio IC50: 4.698
[11]
  IC50: 6.1 µM
[12]
  IC50: 19 µM
[13]
  Ratio IC50: 2.464
[14]
  Ratio IC50: 2.497
[15]
  Ratio IC50: 4.413
[16]
  IC50: 7.6 µM

## C=C(C)[C@@H]1CC[C@]2(C(=O)O)CC[C@]3(C)[C@H](CC[C@@H]4[C@@]5(C)C/C(=C\c6cccc([N+](=O)[O-])c6)[C@H](O)C(C)(C)[C@@H]5CC[C@]43C)[C@@H]12
[1]
  IC50: 3.9 µM
[2]
  inhibition of growth at 10 µM: 77%
[3]
  Ratio IC50: 9.88
[4]
  IC50: 6.7 µM
[5]
  IC50: 4.5 µM
[6]
  inhibition of growth at 10 µM: 88%
[7]
  inhibition of growth at 10 µM: 80%
[8]
  inhibition of growth at 10 µM: 92%
[9]
  inhibition of growth at 10 µM: 80%
[10]
  Ratio IC50: 1.8
[11]
  IC50: 1.22 µM
[12]
  IC50: 12.1 µM
[13]
  Ratio IC50: 2.68
[14]
  Ratio IC50: 2.941
[15]
  Ratio IC50: 3.092
[16]
  IC50: 4.1 µM

## C=C(C)[C@@H]1CC[C@]2(C(=O)O)CC[C@]3(C)[C@H](CC[C@@H]4[C@@]5(C)C/C(=C\c6ccc(F)cc6)C(=O)C(C)(C)[C@@H]5CC[C@]43C)[C@@H]12
[1]
  IC50: 3.6 µM
[2]
  inhibition of growth at 10 µM: 95%
[3]
  Ratio IC50: 27.33
[4]
  IC50: 5.4 µM
[5]
  IC50: 4.4 µM
[6]
  inhibition of growth at 10 µM: 99%
[7]
  inhibition of growth at 10 µM: 96%
[8]
  inhibition of growth at 10 µM: 92%
[9]
  inhibition of growth at 10 µM: 95%
[10]
  Ratio IC50: 13.15
[11]
  IC50: 2.6 µM
[12]
  IC50: 71.1 µM
[13]
  Ratio IC50: 16.15
[14]
  Ratio IC50: 11.1
[15]
  Ratio IC50: 19.73
[16]
  IC50: 6.4 µM

## C=C(C)[C@@H]1CC[C@]2(C(=O)O)CC[C@]3(C)[C@H](CC[C@@H]4[C@@]5(C)C/C(=C\c6ccc(F)c(Br)c6)C(=O)C(C)(C)[C@@H]5CC[C@]43C)[C@@H]12
[1]
  IC50: 5.8 µM
[2]
  inhibition of growth at 10 µM: 85%
[3]
  Ratio IC50: 12.09
[4]
  IC50: 6.9 µM
[5]
  IC50: 7.07 µM
[6]
  inhibition of growth at 10 µM: 89%
[7]
  inhibition of growth at 10 µM: 82%
[8]
  inhibition of growth at 10 µM: 89%
[9]
  inhibition of growth at 10 µM: 71%
[10]
  Ratio IC50: 6.836
[11]
  IC50: 3.9 µM
[12]
  IC50: 47.2 µM
[13]
  Ratio IC50: 6.671
[14]
  Ratio IC50: 5.881
[15]
  Ratio IC50: 8.132
[16]
  IC50: 8.02 µM

## C=C(C)[C@@H]1CC[C@]2(C(=O)O)CC[C@]3(C)[C@H](CC[C@@H]4[C@@]5(C)C/C(=C\c6ccc([N+](=O)[O-])cc6)C(=O)C(C)(C)[C@@H]5CC[C@]43C)[C@@H]12
[1]
  IC50: 1.4 µM
[2]
  inhibition of growth at 10 µM: 83%
[3]
  Ratio IC50: 9.353
[4]
  IC50: 6.5 µM
[5]
  IC50: 3.1 µM
[6]
  inhibition of growth at 10 µM: 75%
[7]
  inhibition of growth at 10 µM: 61%
[8]
  inhibition of growth at 10 µM: 82%
[9]
  inhibition of growth at 10 µM: 37%
[10]
  Ratio IC50: 2.158
[11]
  IC50: 1.5 µM
[12]
  IC50: 14 µM
[13]
  Ratio IC50: 4.525
[15]
  Ratio IC50: 10.02
[16]
  IC50: > 10 µM

## C=C(C)[C@@H]1CC[C@]2(C(=O)O)CC[C@]3(C)[C@H](CC[C@@H]4[C@@]5(C)C/C(=C\c6cccc7ccccc67)[C@H](O)C(C)(C)[C@@H]5CC[C@]43C)[C@@H]12
[1]
  IC50: 3.6 µM
[2]
  inhibition of growth at 10 µM: 64%
[4]
  IC50: 7.09 µM
[5]
  IC50: 7.5 µM
[6]
  inhibition of growth at 10 µM: 55%
[7]
  inhibition of growth at 10 µM: 62%
[8]
  inhibition of growth at 10 µM: 36%
[9]
  inhibition of growth at 10 µM: 36%
[10]
  Ratio IC50: 1.416
[11]
  IC50: > 10 µM
[12]
  IC50: 10 µM
[13]
  Ratio IC50: 1.338
[15]
  Ratio IC50: 2.788
[16]
  IC50: > 10 µM

## C=C(C)[C@@H]1CC[C@]2(C(=O)O)CC[C@]3(C)[C@H](CC[C@@H]4[C@@]5(C)C/C(=C\c6cccc(Br)c6)[C@H](O)C(C)(C)[C@@H]5CC[C@]43C)[C@@H]12
[1]
  IC50: > 10 µM
[2]
  inhibition of growth at 10 µM: 65%
[3]
  Ratio IC50: 4.16
[4]
  IC50: 14.4 µM
[5]
  IC50: 8.06 µM
[6]
  inhibition of growth at 10 µM: 46%
[7]
  inhibition of growth at 10 µM: 22%
[8]
  inhibition of growth at 10 µM: 90%
[9]
  inhibition of growth at 10 µM: 59%
[10]
  Ratio IC50: 1.041
[11]
  IC50: 3.6 µM
[12]
  IC50: 15 µM
[13]
  Ratio IC50: 1.86
[14]
  Ratio IC50: 2.72
[16]
  IC50: 5.5 µM

## C=C(C)[C@@H]1CC[C@]2(C(=O)O)CC[C@]3(C)[C@H](CC[C@@H]4[C@@]5(C)C/C(=C\c6ccccc6Br)[C@H](O)C(C)(C)[C@@H]5CC[C@]43C)[C@@H]12
[1]
  IC50: > 10 µM
[2]
  inhibition of growth at 10 µM: 57%
[4]
  IC50: 9.6 µM
[5]
  IC50: 8.2 µM
[6]
  inhibition of growth at 10 µM: 43%
[7]
  inhibition of growth at 10 µM: 49%
[8]
  inhibition of growth at 10 µM: 47%
[9]
  inhibition of growth at 10 µM: 19%
[10]
  Ratio IC50: 2.257
[11]
  IC50: > 10 µM
[12]
  IC50: 21.7 µM
[13]
  Ratio IC50: 2.642
[16]
  IC50: > 10 µM

## C=C(C)[C@@H]1CC[C@]2(C(=O)O)CC[C@]3(C)[C@H](CC[C@@H]4[C@@]5(C)C/C(=C\c6ccc(F)cc6)[C@H](O)C(C)(C)[C@@H]5CC[C@]43C)[C@@H]12
[1]
  IC50: 1.5 µM
[2]
  inhibition of growth at 10 µM: 77%
[3]
  Ratio IC50: 3.6
[4]
  IC50: 1.21 µM
[5]
  IC50: 1.18 µM
[6]
  inhibition of growth at 10 µM: 67%
[7]
  inhibition of growth at 10 µM: 78%
[8]
  inhibition of growth at 10 µM: 59%
[9]
  inhibition of growth at 10 µM: 48%
[10]
  Ratio IC50: 8.702
[11]
  IC50: 4 µM
[12]
  IC50: 14.4 µM
[13]
  Ratio IC50: 12.22
[15]
  Ratio IC50: 9.62
[16]
  IC50: > 10 µM

## C=C(C)[C@@H]1CC[C@]2(C(=O)O)CC[C@]3(C)[C@H](CC[C@@H]4[C@@]5(C)C/C(=C\c6cccc([N+](=O)[O-])c6)C(=O)C(C)(C)[C@@H]5CC[C@]43C)[C@@H]12
[1]
  IC50: 7.6 µM
[2]
  inhibition of growth at 10 µM: 70%
[3]
  Ratio IC50: 2.591
[4]
  IC50: > 10 µM
[5]
  IC50: 7.1 µM
[6]
  inhibition of growth at 10 µM: 69%
[7]
  inhibition of growth at 10 µM: 31%
[8]
  inhibition of growth at 10 µM: 75%
[9]
  inhibition of growth at 10 µM: 41%
[11]
  IC50: 4.7 µM
[12]
  IC50: 12.2 µM
[13]
  Ratio IC50: 1.715
[14]
  Ratio IC50: 3.009
[15]
  Ratio IC50: 1.602
[16]
  IC50: > 10 µM

From ChEMBL document CHEMBL4052644, “Synthesis of novel benzylidene analogues of betulinic acid as potent cytotoxic agents” (Eur J Med Chem, 2017)
